# In ChEMBL document CHEMBL1811804, “Benzyl derivatives with in vitro binding affinity for human opioid and cannabinoid receptors from the fungus Eurotium repens” (J Nat Prod, 2011):
# Experiments:
# Type in all cases: cell-based
# [1] = biological target: T1, Delta-type opioid receptor (Homo sapiens, UniProt P41143); assay: Binding affinity at human delta opioid receptor expressed in CHO-K1 cells at 10 uM
# Summary of the method: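 Opioid membrane binding with test compound at 10 μM final; radioligand and membrane amounts set from saturation experiments. Incubation 25 °C, 60 min, then rapid filtration through BSA-presoaked filters, buffer wash and scintillation counting.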
# Cannabinoid receptor 1 [2] = biological target: T2, Cannabinoid receptor 1 (Homo sapiens, UniProt P21554); assay: Binding affinity at human CB1 receptor expressed in CHO-K1 cells at 10 uM
# Cannabinoid receptor 1 [3] = biological target: T2, Cannabinoid receptor 1; assay: Displacement of [3H]CP-55,940 from human CB1 receptor expressed in CHO-K1 cells after 90 mins by scintillation counting
# Summary of the method: (§1)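 Membranes from CHO-K1 cells stably expressing human CB1 or CB2, 10 μg per well, with 0.6 nM [3H]CP-55,940 in 50 mM Tris pH 7.4, 154 mM NaCl, 20 mM Di-Na-EDTA, 0.02% BSA; 37 °C for 90 min. Dose-response from 300 μM to 1.7 nM.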
# Cannabinoid receptor 2 [4] = biological target: T3, Cannabinoid receptor 2 (Homo sapiens, UniProt P34972); assay: Binding affinity at human CB2 receptor expressed in CHO-K1 cells at 10 uM
# Summary of the method: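 CHO-K1 cells stably transfected with full-length human CB1 or CB2 cDNA, cultured in DMEM/F-12 with 10% FBS and G418 or hygromycin B. Membranes (10 μg) incubated with test compound at 10 μM final and 0.6 nM [3H]CP-55,940 in 50 mM Tris pH 7.4, 154 mM NaCl, 20 mM Di-Na-EDTA, 0.02% BSA, 37 °C, 90 min. Filtration, scintillation counting; nonspecific binding (1 μM CP-55,940) subtracted; % displacement.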
# Cannabinoid receptor 2 [5] = biological target: T3, Cannabinoid receptor 2; assay: Displacement of [3H]CP-55,940 from human CB2 receptor expressed in CHO-K1 cells after 90 mins by scintillation counting; summary of the method: as §1
# Mu-type opioid receptor = Mu-type opioid receptor (Homo sapiens, UniProt P35372); assay: Displacement of [3H]DAMGO from human mu opioid receptor expressed in CHO-K1 cells after 60 mins by scintillation counting
# Summary of the method: (§2)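 Opioid receptor membranes incubated with radioligand (amounts set from saturation experiments) at 25 °C for 60 min, test compound at 300 μM to 1.7 nM in dose-response. Rapid filtration through BSA-presoaked filters, scintillation counting; nonspecific binding (10 μM DPDPE, nor-binaltorphimine or DAMGO) subtracted. IC50 = concentration for 50% inhibition of 3H-ligand binding.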
# [6] = biological target: T1, Delta-type opioid receptor; assay: Displacement of [3H]DPDPE from human delta opioid receptor expressed in CHO-K1 cells after 60 mins by scintillation counting; summary of the method: as §2
# [7] = biological target: Kappa-type opioid receptor (Homo sapiens, UniProt P41145); assay: Displacement of [3H]nor-Binaltorphimine from human kappa opioid receptor expressed in CHO-K1 cells after 60 mins by scintillation counting; summary of the method: as §2
# Sequence of Kappa-type opioid receptor (P41145 whole entry): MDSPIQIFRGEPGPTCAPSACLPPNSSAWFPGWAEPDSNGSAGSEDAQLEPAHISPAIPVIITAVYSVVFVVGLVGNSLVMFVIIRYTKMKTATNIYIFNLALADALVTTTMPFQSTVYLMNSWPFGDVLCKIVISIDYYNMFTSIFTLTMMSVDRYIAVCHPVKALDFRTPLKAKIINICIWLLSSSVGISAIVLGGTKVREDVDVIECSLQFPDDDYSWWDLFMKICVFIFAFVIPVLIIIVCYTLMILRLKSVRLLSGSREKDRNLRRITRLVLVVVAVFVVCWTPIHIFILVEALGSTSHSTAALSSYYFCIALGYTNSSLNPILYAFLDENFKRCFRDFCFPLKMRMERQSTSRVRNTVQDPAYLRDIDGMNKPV
# T3 sequence (P34972 whole entry): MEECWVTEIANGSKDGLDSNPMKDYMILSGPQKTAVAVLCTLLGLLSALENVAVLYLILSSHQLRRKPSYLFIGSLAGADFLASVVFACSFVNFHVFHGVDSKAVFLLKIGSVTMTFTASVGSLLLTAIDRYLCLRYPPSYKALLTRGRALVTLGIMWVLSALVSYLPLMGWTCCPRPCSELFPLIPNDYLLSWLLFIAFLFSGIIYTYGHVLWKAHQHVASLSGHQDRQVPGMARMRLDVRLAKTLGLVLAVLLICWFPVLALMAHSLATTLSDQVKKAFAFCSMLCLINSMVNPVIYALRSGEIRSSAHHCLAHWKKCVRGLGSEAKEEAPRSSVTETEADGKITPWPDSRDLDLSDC
# T1 sequence (P41143 whole entry): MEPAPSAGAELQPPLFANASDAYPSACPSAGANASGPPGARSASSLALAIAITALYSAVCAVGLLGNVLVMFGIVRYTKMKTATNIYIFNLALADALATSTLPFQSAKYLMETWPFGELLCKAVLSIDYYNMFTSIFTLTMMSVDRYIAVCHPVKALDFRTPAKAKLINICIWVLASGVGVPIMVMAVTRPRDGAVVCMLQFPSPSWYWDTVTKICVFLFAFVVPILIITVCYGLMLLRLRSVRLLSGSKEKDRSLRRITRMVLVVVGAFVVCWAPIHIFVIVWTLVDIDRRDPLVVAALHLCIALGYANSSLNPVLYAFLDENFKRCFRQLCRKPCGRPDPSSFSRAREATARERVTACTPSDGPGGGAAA
# T2 sequence (P21554 whole entry): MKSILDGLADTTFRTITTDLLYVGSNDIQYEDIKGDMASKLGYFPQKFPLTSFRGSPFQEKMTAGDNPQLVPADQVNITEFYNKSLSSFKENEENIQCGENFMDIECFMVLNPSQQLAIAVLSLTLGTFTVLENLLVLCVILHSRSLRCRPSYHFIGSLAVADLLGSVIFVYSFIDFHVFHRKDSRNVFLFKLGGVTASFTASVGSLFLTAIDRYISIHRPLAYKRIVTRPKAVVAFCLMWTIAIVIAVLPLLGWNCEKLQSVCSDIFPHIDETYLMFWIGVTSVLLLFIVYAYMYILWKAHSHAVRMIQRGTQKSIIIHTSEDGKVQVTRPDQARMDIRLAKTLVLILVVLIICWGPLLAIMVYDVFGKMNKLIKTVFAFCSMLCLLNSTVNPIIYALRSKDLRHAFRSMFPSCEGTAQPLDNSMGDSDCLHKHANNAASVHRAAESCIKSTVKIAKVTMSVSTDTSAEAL
# Sequence of Mu-type opioid receptor (P35372 whole entry): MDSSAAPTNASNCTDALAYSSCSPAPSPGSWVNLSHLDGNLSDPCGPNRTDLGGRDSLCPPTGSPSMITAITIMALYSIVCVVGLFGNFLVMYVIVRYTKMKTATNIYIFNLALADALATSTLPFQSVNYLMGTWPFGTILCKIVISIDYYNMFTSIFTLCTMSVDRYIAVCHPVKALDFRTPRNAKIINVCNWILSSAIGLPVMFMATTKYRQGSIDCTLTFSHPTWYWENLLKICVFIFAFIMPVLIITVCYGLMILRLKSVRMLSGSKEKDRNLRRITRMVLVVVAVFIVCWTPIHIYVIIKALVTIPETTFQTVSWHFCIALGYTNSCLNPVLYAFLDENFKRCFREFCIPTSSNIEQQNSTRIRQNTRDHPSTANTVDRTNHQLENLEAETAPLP
SMILES,Activity [1] [%],Activity (Cannabinoid receptor 1 [2]) [%],IC50 (Cannabinoid receptor 1 [3]) [µM],Activity (Cannabinoid receptor 2 [4]) [%],IC50 (Cannabinoid receptor 2 [5]) [µM],IC50 (Mu-type opioid receptor) [µM],IC50 [6] [µM],IC50 [7] [µM]
C/C=C/C=C/C=C/c1c(O)cc(CC=C(C)C)c(O)c1C=O [AUROGLAUCIN],< 40,62.6,15.2,43.1,19.9,–,–,–
CCC/C=C/C=C/c1c(O)cc(CC=C(C)C)c(O)c1C=O,< 40,< 40,–,< 40,–,–,–,–
CCCCCCCc1c(O)cc(CC=C(C)C)c(O)c1C=O,52.5,< 40,–,< 40,–,–,–,–
Cc1c(O)cc(O)c2c1COC2=O,< 40,< 40,–,< 40,–,–,–,–
CCC/C=C/c1cc2c(C=O)c(O)c(CC=C(C)C)cc2o1,< 40,< 40,–,< 40,–,–,–,–
C=CC(C)(C)c1[nH]c2c(CC=C(C)C)cc(CC=C(C)C)cc2c1C[C@@H]1NC(=O)[C@H](C)NC1=O,< 40,< 40,–,< 40,–,–,–,–

# The remaining lines, values ahead:
Activity [1] [%],Activity (Cannabinoid receptor 1 [2]) [%],IC50 (Cannabinoid receptor 1 [3]) [µM],Activity (Cannabinoid receptor 2 [4]) [%],IC50 (Cannabinoid receptor 2 [5]) [µM],IC50 (Mu-type opioid receptor) [µM],IC50 [6] [µM],IC50 [7] [µM],SMILES
< 40,< 40,–,< 40,–,7.2,–,–,CCCCC/C=C/c1c(O)cc(CC=C(C)C)c(O)c1C=O [TETRAHYDROAUROGLAUCIN]
62.2,< 40,–,< 40,–,–,5.4,–,CCCCC/C=C/c1c(O)cc(CC=C(C)C)c(O)c1CO
< 40,–,–,–,–,–,–,32.4,CCCCC/C=C/c1c(O)cc(CC=C(C)C)c2c1CC(O)O2 (stereo not given)
